What all share (format): functional, organism-based
Test [1] deals with Meloidogyne javanica. Description: Nematicidal Activity against Meloidogyne javanica (root-knot nematode) assessed as death/paralysis of nematodes at 1 hr after immersion in test solution. The essentials:
(§1)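 J2 of an Italian M. javanica population reared two months on tomato in a glasshouse at 25+2 °C. Pure compounds were made up as double-strength solutions (methanol ≤1% v/v final, tween in water) and mixed 1:1 with 15 J2 per well, covered, dark, 28 °C. Paralysis was scored by microscope, 5 replicates, run twice, Schneider-Orelli corrected, EC50 by regression.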

The subject of test [2] is Meloidogyne javanica. Description: Nematicidal Activity against Meloidogyne javanica (root-knot nematode) assessed as death/paralysis of nematodes at 1 day after immersion in test solution. Conditions: 24 h. An outline of the steps: as §1
The test system of test [3] is Meloidogyne javanica. The test is described as follows: Nematicidal Activity against Meloidogyne javanica (root-knot nematode) assessed as death/paralysis of nematodes at 25 to 1000 mg/l at 1 day after immersion in test solution. An outline of the steps:
(§2)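 Second-stage juveniles (J2) came from an Italian M. javanica population reared two months on tomato in a glasshouse at 25±2 °C. Solutions at double strength were mixed 1:1 with 15 J2 per well, covered, in the dark at 28 °C. Methanol was ≤1% v/v final, and water and 0.3% tween controls were run. Paralysis was scored at 10×. Five replicates per treatment, experiment done twice. Control-corrected (Schneider-Orelli) EC50 was obtained by regression.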

Test [4] has as its system Meloidogyne javanica. Description: Nematicidal Activity against Meloidogyne javanica (root-knot nematode) assessed as death/paralysis of nematodes at 25 to 1000 mg/l at 1 hr after immersion in test solution. The essentials: as §2

In brackets after ≈: the same amount, converted by molar mass. Activity calls are given as the source filed them. The rule behind the calls is not given here. Where only a bound is given, the exact number is not on record here.

Broadly, the EC50 is the concentration that produces a half-maximal response.

For `CCCCCCCC/C=C/C=O`, the EC50 in the test with Meloidogyne javanica [1] and in the test with Meloidogyne javanica [2] was above 25 µg/mL in each case.

With `CCCCCC=O`, the result in the test with Meloidogyne javanica [3] and with Meloidogyne javanica [4] was inactive.

Turning to `O=Cc1ccc(CO)o1` [AES-103], the EC50 in the test on Meloidogyne javanica [1] and in the test with Meloidogyne javanica [2] was above 25 µg/mL each time.

Regarding `CCCCCCCCC=O` [NONANAL], the result with Meloidogyne javanica [3] was inactive. Moreover, the EC50 in the test on Meloidogyne javanica [1] was above 50 µg/mL.

Consider `CCCCC/C=C/C=C/C=O`, for which the EC50 in the test with Meloidogyne javanica [1] stood at 7.53 µg/mL (≈ 49.5 µM); in the test with Meloidogyne javanica [2], 11.7 µg/mL (≈ 76.9 µM).

Turning to `CCCCCCC=O`, the result in the test with Meloidogyne javanica [3] and with Meloidogyne javanica [4] was inactive.

Consider `CCCCC/C=C/C=O`, for which, in the test with Meloidogyne javanica [4], the outcome was inactive. In addition, the EC50 in the test on Meloidogyne javanica [2] was above 25 µg/mL.

For `CCCCCCC/C=C/C=O` [TRANS-2-DECENAL], the EC50 with Meloidogyne javanica [1] came out at 11.8 µg/mL (≈ 76.2 µM); with Meloidogyne javanica [2] it was 20.4 µg/mL (≈ 132 µM).

In the case of `O=Cc1ccco1` [FURFURAL], the figures for the EC50 in the test on Meloidogyne javanica [1] and in the test on Meloidogyne javanica [2] were above 25 µg/mL and 21.8 µg/mL (≈ 227 µM), respectively.

Consider `CCOP(=O)(SC(C)CC)N1CCSC1=O` (stereo not given) [FOSTHIAZATE], for which the 50% effective concentration (EC50) in the test with Meloidogyne javanica [1] is above 25 µg/mL; in the test on Meloidogyne javanica [2], 15.9 µg/mL (≈ 56.1 µM).
